# Only some compounds are listed: those with a hit (about 3% of all), similar ones and a draw of the others.
# UBC13 polyUb = UBC13 polyubiquitin chain formation inhibitors, primary screen, biochemical, TR-FRET, uHTS | Ubiquitin-conjugating enzyme E2 N (Homo sapiens), P61088 | inhibition, % at 20 µM | hit rate 0.47% among 330,000 | AID 485273, 2010; in the data active = inhibition above about 45%, passing the limit was not always enough
# Target sequence (P61088 whole entry, looked up): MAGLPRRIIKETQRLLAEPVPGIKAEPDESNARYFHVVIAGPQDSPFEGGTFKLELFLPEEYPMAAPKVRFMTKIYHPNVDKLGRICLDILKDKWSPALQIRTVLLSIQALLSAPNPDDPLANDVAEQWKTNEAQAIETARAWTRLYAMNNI
# Apaf1 inhib = inhibitors of human Apaf-1 apoptosome, primary screen, biochemical, DEVD-Rh110 fluorescence, uHTS. Apoptotic protease-activating factor 1 (Homo sapiens), O14727. reconstituted apoptosome caspase-3 activity. inhibition, % at 20 µM. hit rate 0.71% among 330,000. AID 489030, 2010; active = inhibition of at least 40% at 20 µM;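 also: plate controls were DMSO wells for no effect and DEVD-CHO caspase inhibitor wells for full effect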
#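 System – cell-free apoptosome with Apaf-1, procaspase-3 and caspase-9 · Buffer or medium – pH 7.5 Hepes buffer with CHAPS, BSA, DTT · Also added – cytochrome c with DEVD-Rh110 · Times – 30 min compound preincubation, 50 min activation, room temperature · Technique – Rh110 fluorescence intensity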
# Granule exo inh = LAMP-1 surface exposure blockers, TALL-104 cells – cell-based, flow cytometry, MLPCN library, primary screen; TALL-104 LAMP-1 surface exposure; cells stimulated with thapsigargin and PMA; inhibition, % at 10 µM; hit rate 0.66% among 360,000;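 active = inhibition above about 55%, limit read from the data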
# hiPSC survival = enhancers of single-cell hiPSC survival, primary screen, ATPlite luminescence; AID 602274, 2012; survival enhancement, % at 20 µM; 100% = ROCK inhibitor wells, 0% = DMSO; hit rate 0.044% among 360,000; in the data active = survival enhancement above about 18%;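 also: cells exposed to compounds for 16 hours before the ATP read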
# MIN6 prolif = inducers of MIN6 beta-cell proliferation, primary screen, ATP luminescence, uHTS | MIN6 cells proliferation, ATPlite luminescence, 48 h; cells starved in 0.2% serum; 100% = growth in 10% serum | proliferation, % at 10 µM | hit rate 0.29% among 330,000;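 active = compounds whose signal lies at least 3.5 SD above the mean of all wells on their plate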;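 also: 0% = DMSO-treated cells in low-serum medium and 100% = 10% serum control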
# MPTP block = mitochondrial permeability transition pore inhibitors, primary screen, biochemical, isolated mouse mitochondria, absorbance; AID 602449, 2012; inhibition, % at 10 µM; Ca2+ swelling absorbance, 30 min; hit rate 1.4% among 360,000;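 active = inhibition of 50% or more, scaled per plate between neutral and stimulator controls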;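 also: 0% = DMSO wells given calcium and 100% = 1 mM EGTA wells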
# Rh123 counter = fluorescence retest of MPTP screen hits in isolated mitochondria, single concentration; hit rate 78% among 5,000; membrane potential, Rhodamine 123 fluorescence; inhibition, % at 10 µM; shares compounds with MPTP block; in the data active = inhibition above about 22%;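 also: 0% = DMSO vehicle and 100% = positive control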
# MPTP abs DR = mitochondrial permeability transition pore inhibitors, dose response, biochemical, absorbance, uHTS hits. hit rate 58% among 780. shares compounds with MPTP block. isolated mitochondria swelling. IC50, µM; in the data active = IC50 below about 20 µM
# MPTP counter DR = fluorescent counter-screen in isolated mitochondria, dose response, counter-screen for MPTP inhibitor project, biochemical, fluorescence, uHTS hits. shares compounds with MPTP block. isolated mitochondria counterscreen, fluorescence read-out. IC50, µM. hit rate 49% among 780. AID 651564, 2012; in the data active = IC50 below about 80 µM
# * marks the source's active call; other numbers are inactive results; i = inactive; / = no result shown.
SMILES,UBC13 polyUb,Apaf1 inhib,Granule exo inh,hiPSC survival,MIN6 prolif,MPTP block,Rh123 counter,others
O=C(CN1CCCCCC1)Nc1ccccc1OC(F)F,-0.2,8.2,-2.1,-0.6,-1.5,0.2,/,
Cn1c(O)c(N=NC(=O)CNC(=O)c2ccccc2)c2cc(Br)ccc21,-22.5,6.6,5.7,-0.4,-1.0,0.3,/,
CCN1CCC(CNCc2cn(-c3ccc(OC)cc3)nc2-c2ccccc2Cl)C1 (stereo not drawn),25.7,8.7,41.6,-3.0,-5.0,83.6*,-12.5,MPTP abs DR=9.05*;MPTP counter DR=>80
CCOCCCNCc1cn(-c2ccc(F)cc2F)nc1-c1ccccc1C,5.4,5.1,0.0,0.1,-3.6,57.8*,-1.7,MPTP abs DR=14.6*;MPTP counter DR=60.4*
c1ccc2cc(CSCc3nc4ccccc4[nH]3)ccc2c1,9.4,6.8,-3.0,-1.9,0.0,88.2*,87.8*,
CC(C)Cc1cc(CNC(=O)C2CCC(=O)N(Cc3cccc(C(F)(F)F)c3)C2)on1 (stereo not drawn),-2.8,5.6,-4.5,-0.4,-1.2,-0.2,/,
C[C@H](CO)N1C[C@H](C)[C@H](CN(C)C(=O)N[C@H](C)c2ccccc2)OCc2ccccc2-c2c(n(C)c3ccccc23)C1=O,/,/,6.8,0.0,/,0.1,/,
COC(=O)Cc1c(C)nc2nc(-c3ccc(OC)cc3)[nH]n2c1=O,-0.5,5.8,0.8,-1.5,-1.8,2.5,/,
C(=N\Nc1nc2ccccc2[nH]1)/c1ccccn1,/,/,-0.7,-2.8,/,-1.6,/,
O=C(Nc1cccc([N+](=O)[O-])c1)NN1CCCCCC1,/,/,4.2,2.4,/,93.7*,81.7*,
CN1C(C(=O)Nc2cccc(O)c2)=CC(c2ccco2)=NS1(=O)=O,-2.3,-6.6,7.2,-0.4,-0.8,-0.6,/,
COc1ccc(NC(=O)Nc2nc(C(N)CC(C)C)cs2)cc1 (stereo not drawn),/,/,-1.9,-2.9,/,2.0,/,
O=C(NCCCN1CCC(Cc2ccccc2)CC1)C1CCN(S(=O)(=O)N2CCOCC2)CC1,/,/,-2.0,-0.5,/,87.8*,5.0,MPTP abs DR=i;MPTP counter DR=60.9*
NC(=O)c1nsc(C(=O)N(Cc2ccco2)C(C(=O)NCc2ccc(F)cc2)c2ccc(O)cc2)c1N (stereo not drawn),7.9,7.6,32.4,-0.7,1.1,1.7,/,
COC(=O)Nc1nnc(-c2ccncc2)s1,6.3,-20.8,-1.2,1.2,-0.2,-4.3,/,
O=C(/C=C/c1cccc(C(F)(F)F)c1)Nc1cccc(C(F)(F)F)c1,-0.9,16.1,8.9,-0.8,-4.5,86.6*,85.3*,
O=C(Nc1ccc(CN2CCCCC2)cc1)Nc1ccccc1Cl,12.1,-7.5,7.9,-1.0,-1.1,0.1,/,
O=C(O)c1cccc(-c2csc(C(O)c3ccccc3)n2)c1 (stereo not drawn),/,/,6.7,2.6,/,0.7,/,
CCOc1cc2c(C#N)c(N3CCCC3)nc(N)c2c(N)n1,-30.7,7.0,-2.5,0.9,-1.2,-2.3,/,
CCn1c(=O)c2cc(C(=O)N(C)c3ccccc3F)sc2c2ccccc21,-4.1,-2.0,-2.7,0.1,-4.7,2.3,/,
Cc1cc(NC2CCCCC2)nc(NCc2ccccc2)n1,44.5,1.8,29.9,-3.5,-6.1,85.8*,110.9*,
COc1cccc(-c2csc(NC(=O)C3CC3)n2)c1,2.6,2.4,2.0,0.7,-2.8,0.9,/,
O=C1C(Cl)=C(N2CCCC2)C(=O)N1c1ccccc1F,-6.4,0.0,-0.4,-0.8,-2.7,4.2,/,
COc1ccc(-c2csc(NC(=O)c3ccccc3NS(=O)(=O)c3ccc(C)cc3)n2)cc1,-8.7,14.8,28.5,3.2,0.0,104.0*,6.3,
O=C(NCC1CC1)c1ccc2c(c1)S(=O)(=O)c1cc(Cl)ccc1C2=O,-18.2,4.3,1.1,4.1,-2.1,0.1,/,
SMILES,UBC13 polyUb,Apaf1 inhib,Granule exo inh,hiPSC survival,MIN6 prolif,MPTP block,Rh123 counter,others
Cc1cc(N2CCN(c3ccccc3)CC2)nc(NCc2ccccc2)n1,24.2,32.4,36.4,4.4,-3.9,64.7*,20.8*,
COc1cccc(CNC(=O)Cn2nc(C)c([N+](=O)[O-])c2C)c1,-6.4,5.4,2.1,0.8,0.4,-0.2,/,
CC(=O)c1ccc(Oc2cc(-c3ccccc3)nc(-c3ccccc3)n2)cc1,0.1,1.7,-3.2,-0.2,-2.9,52.8*,-1.1,MPTP abs DR=>100;MPTP counter DR=>80
Cc1ccc(CC(=O)Nc2ncc([N+](=O)[O-])s2)cc1,4.3,1.1,2.4,8.4,-1.7,65.8*,89.9*,
O=C(NCCCn1ccnc1)Nc1ccc(Cl)c(Cl)c1,5.8,-13.9,-1.4,-2.4,0.0,79.0*,88.0*,
C[C@H](CO)N1C[C@H](C)[C@@H](CN(C)S(=O)(=O)c2cn(C)cn2)OCc2cnnn2CCCC1=O,/,/,-1.8,-1.2,/,-0.6,/,
CC(C)CCOc1cccc(OCC(=O)Nc2ccncc2)c1,1.0,12.5,21.2,-0.5,-3.6,106.8*,100.5*,
CCOC(=O)N1CCC(NC(=O)c2ccccc2C(=O)O)CC1,-3.1,-29.8,2.4,-0.5,-0.7,-0.1,/,
COc1ccc(N(C(=O)c2snc(C(N)=O)c2N)C(C(=O)NC2CCCC2)c2ccc(OC)c(OC)c2)cc1 (stereo not drawn),36.7,11.2,3.6,0.2,1.6,-0.5,/,
CCc1nnc(SCC(=O)Nc2ccc(NC(C)=O)cc2)n1-n1cccc1,-7.4,-6.8,2.7,-0.4,-0.8,-1.4,/,
COc1ccc(Cl)cc1NC(=O)c1cccc([N+](=O)[O-])c1O,/,/,3.5,-1.7,/,85.3*,96.0*,
CN(C)CCNC(=O)c1ccc(Sc2ccc(Br)cc2)c([N+](=O)[O-])c1,13.9,13.8,45.3,-0.1,-6.5,101.9*,-8.5,MPTP abs DR=5.77*;MPTP counter DR=>80
COc1ccc(C(C)NC(=S)NCc2ccc(F)cc2)cc1OC (stereo not drawn),-1.7,5.2,-0.1,0.3,2.7,1.1,/,
CC(C)(C)C(=O)NC(=S)NNC(=O)c1ccc(Cl)cc1Cl,-25.5,-23.5,-0.7,-0.6,-0.9,75.6*,-4.8,
CCCCCn1c(SCC(=O)OCC)nc2cc(C(=O)N3CCC(C(N)=O)CC3)ccc2c1=O,8.3,-3.0,-1.2,3.1,-3.1,-0.8,/,
Cc1ccc(CCNC(=O)c2cc(S(=O)(=O)N3CCCC3)cn2C)cc1,-1.0,5.8,-0.8,0.9,-0.1,-0.1,/,
Cc1nc(N2CCCCC2C)c2c(C)c(C(=O)Nc3cccc(C(F)(F)F)c3)sc2n1 (stereo not drawn),39.0,29.1,-2.8,-0.9,-5.9,70.0*,41.4*,
Cc1oc(-c2ccc(Cl)cc2)nc1CN1CCC(C(=O)N2CCN(Cc3ccccc3)CC2)CC1,16.4,30.4,9.9,3.2,-6.4,56.6*,9.2,MPTP abs DR=i;MPTP counter DR=30.3*
